Measurements reported in ChEMBL document CHEMBL4346661, “Design, synthesis and evaluation of novel diaryl-1,5-diazoles derivatives bearing morpholine as potent dual COX-2/5-LOX inhibitors and antitumor agents” (Eur J Med Chem, 2019).

Tests used:
B16-F10 = assay: Antiproliferative activity against mouse B16F10 cells incubated for 48 hrs by MTT assay; type: functional, cell-based; details: B16-F10, 48 h
Method in brief: (§1)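 MTT assay on F10 (murine melanoma), HeLa, A549, MCF-7 and 293T (human renal epithelium) cells. IC50 given as mean ± SD of three independent experiments.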

HeLa = assay: Antiproliferative activity against human HeLa cells incubated for 48 hrs by MTT assay; type: functional, cell-based; method in brief: as §1
A549 = assay: Antiproliferative activity against human A549 cells incubated for 48 hrs by MTT assay; type: functional, cell-based; details: A549, 48 h; method in brief: as §1
MCF7 = assay: Antiproliferative activity against human MCF7 cells incubated for 48 hrs by MTT assay; type: functional, cell-based; details: MCF7, 48 h; method in brief: as §1
HEK-293T = assay: Antiproliferative activity against human 293T cells incubated for 48 hrs by MTT assay; type: cell-based; method in brief: as §1
[1] = target: T1, Prostaglandin G/H synthase 2 (Homo sapiens, UniProt P35354); assay: Inhibition of COX2 (unknown origin) using arachidonic acid as substrate incubated for 10 mins by Ellman's reagent based COX-1/COX-2 ELISA assay
T1 sequence (P35354 whole entry): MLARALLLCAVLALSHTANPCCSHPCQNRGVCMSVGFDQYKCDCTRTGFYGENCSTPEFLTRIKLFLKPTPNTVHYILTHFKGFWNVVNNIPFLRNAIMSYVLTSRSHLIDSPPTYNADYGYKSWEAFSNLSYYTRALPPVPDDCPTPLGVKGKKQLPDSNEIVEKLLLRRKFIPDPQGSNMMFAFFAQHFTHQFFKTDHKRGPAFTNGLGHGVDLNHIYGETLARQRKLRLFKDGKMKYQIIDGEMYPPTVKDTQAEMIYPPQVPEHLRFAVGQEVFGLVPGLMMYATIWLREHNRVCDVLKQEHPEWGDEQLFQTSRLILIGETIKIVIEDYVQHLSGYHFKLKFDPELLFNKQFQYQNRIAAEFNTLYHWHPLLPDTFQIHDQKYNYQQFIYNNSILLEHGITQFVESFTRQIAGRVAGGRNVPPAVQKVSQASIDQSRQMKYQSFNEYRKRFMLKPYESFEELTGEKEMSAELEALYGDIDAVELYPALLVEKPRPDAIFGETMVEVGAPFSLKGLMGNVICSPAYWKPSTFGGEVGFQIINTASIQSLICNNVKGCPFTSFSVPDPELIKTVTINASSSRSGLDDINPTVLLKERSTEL

[2] = Inhibition of 5-LOX assessed as calcium ionophore A23187-stimulated LTB4 production preincubated for 30 mins followed by calcium ionophore A23187 addition and measured after 30 mins by ELISA

Structure (SMILES) | IC50 (B16-F10) [µM] | IC50 (HeLa) [µM] | IC50 (A549) [µM] | IC50 (MCF7) [µM] | IC50 [1] [µM] | IC50 [2] [µM] | IC50 (HEK-293T) [µM]
NS(=O)(=O)c1ccc(-n2nc(C(=O)O)cc2-c2ccc(C(F)(F)F)cc2)cc1 | 23.8 | 26.5 | 22.5 | 24.8 |  |  | 190
Cc1ccc(-c2cc(C(=O)N3CCOCC3)nn2-c2ccc(S(N)(=O)=O)cc2)cc1 | 21.4 | > 100 | 22.8 | 17.9 | 0.93 | 1.24 | 190
NS(=O)(=O)c1ccc(-n2nc(C(=O)NCCN3CCOCC3)cc2-c2ccccc2)cc1 | 30.8 | 21.8 | > 100 | 39.2 | 0.64 | 0.96 | 151
NS(=O)(=O)c1ccc(-n2nc(C(=O)N3CCOCC3)cc2-c2ccc(Br)cc2)cc1 | > 100 | 22.6 | 20 | 17.9 | 0.31 | 0.98 | 160
NS(=O)(=O)c1ccc(-n2nc(C(=O)N3CCSCC3)cc2-c2ccc(F)cc2)cc1 | 26.4 | 29.2 | 18.2 | 18.2 | 0.21 | 1.27 | 174
COc1cccc(-c2cc(C(=O)N3CCOCC3)nn2-c2ccc(S(N)(=O)=O)cc2)c1 | 29.2 | > 100 | > 100 | 26 | 2.25 | 0.96 | 134
COc1cccc(-c2cc(C(=O)N3CCSCC3)nn2-c2ccc(S(N)(=O)=O)cc2)c1 | 13 | 20.3 | 16 | 17.9 | 1.95 | 1.19 | 177

Further lines, with some results ahead:

IC50 (B16-F10) [µM] | IC50 (HeLa) [µM] | IC50 (A549) [µM] | IC50 (MCF7) [µM] | IC50 [1] [µM] | IC50 [2] [µM] | Structure (SMILES) | IC50 (HEK-293T) [µM]
13.7 | 26.7 | 18.2 | 19.8 | 1.05 | 0.87 | COc1ccc(-c2cc(C(=O)OCCCN3CCOCC3)nn2-c2ccc(S(N)(=O)=O)cc2)cc1 | 169
> 100 | 20 | 19.5 | 23 | 0.31 | 0.89 | NS(=O)(=O)c1ccc(-n2nc(C(=O)NCCN3CCOCC3)cc2-c2ccc(Cl)cc2)cc1 | 112
32.3 | 21.6 | > 100 | 16.5 | 0.97 | 0.97 | CCOc1ccc(-c2cc(C(=O)N3CCSCC3)nn2-c2ccc(S(N)(=O)=O)cc2)cc1 | 169
20.8 | 21.6 | 19.6 | 16 | 2.01 | 0.93 | COc1ccc(-c2cc(C(=O)N3CCOCC3)nn2-c2ccc(S(N)(=O)=O)cc2)cc1 | 207
20.2 | 29.8 | 21.5 | 18.8 | 1.11 | 0.79 | CCOc1ccc(-c2cc(C(=O)OCCN3CCOCC3)nn2-c2ccc(S(N)(=O)=O)cc2)cc1 | 116
18.6 | 27.2 | 41.7 | 15 | 2.99 | 0.95 | CCOc1ccc(-c2cc(C(=O)N3CCOCC3)nn2-c2ccc(S(N)(=O)=O)cc2)cc1 | 116
13 | > 100 | 19.2 | 16.3 | 0.71 | 0.98 | COc1ccc(-c2cc(C(=O)NCCCN3CCOCC3)nn2-c2ccc(S(N)(=O)=O)cc2)cc1 | 200
> 100 | > 100 | > 100 | 15.4 | 7.64 | 0.72 | CCOc1ccc(-c2cc(C(=O)OCCCN3CCOCC3)nn2-c2ccc(S(N)(=O)=O)cc2)cc1 | 179
19.5 | 20.4 | 17.6 | 15 | 0.87 | 0.91 | COc1ccc(-c2cc(C(=O)NCCN3CCOCC3)nn2-c2ccc(S(N)(=O)=O)cc2)cc1 | 144
21.5 | 24.6 | 27.8 | 16.7 | 0.19 | 0.81 | NS(=O)(=O)c1ccc(-n2nc(C(=O)OCCN3CCOCC3)cc2-c2ccc(C(F)(F)F)cc2)cc1 | 148
